The results in this text go back to ChEMBL document CHEMBL1629690, “Development of hexadecyloxypropyl tenofovir (CMX157) for treatment of infection caused by wild-type and nucleoside/nucleotide-resistant HIV” (Antimicrob Agents Chemother, 2010).

The subject of the first test is Human immunodeficiency virus 1. The test is described as follows: Antiviral activity against HIV1 isolate 188 harboring reverse transcriptase T215Y/M184V mutant gene by phenosense assay relative to wild type. Format: functional.
Conditions: not given
The method in brief: (§1)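 Recombinant-virus PhenoSense HIV assay run on a panel of 30 NRTI-resistant HIV-1 mutants and two wild-type viruses. Each virus is tested across increasing drug concentrations to give an inhibition curve and EC50. Fold change is the test recombinant EC50 divided by the EC50 of the drug-sensitive wild-type reference virus.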
Take `C[C@H](Cn1cnc2c(N)ncnc21)OCP(=O)(O)O` [TENOFOVIR ANHYDROUS]: the “fold change (FC)” value was found to be 0.81.

In another test the test system is Human immunodeficiency virus 1. The test is described as follows: Antiviral activity against HIV1 isolate 204 harboring reverse transcriptase M41L/L210W/T215Y/M184V mutant gene by phenosense assay. Format: functional, organism-based. Particulars: Human immunodeficiency virus 1, isolate 204. The method in brief: (§2)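 PhenoSense HIV recombinant virus assay: patient-derived HIV-1 with major NRTI resistance mutations tested against increasing drug concentrations to give inhibition curves. EC50 is the concentration giving 50% inhibition. Fold change is the test recombinant EC50 divided by the EC50 of a drug-sensitive wild-type reference virus. Panel of 30 NRTI-resistant isolates plus two wild-type viruses.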
For the molecule `C[C@H](Cn1cnc2c(N)ncnc21)OCP(=O)(O)O` [TENOFOVIR ANHYDROUS], a half-maximal response (EC50) required 0.79 µM.

Another test relates to Human immunodeficiency virus 1. As to the kind of experiment: Antiviral activity against HIV1 isolate 203 harboring reverse transcriptase M41L/L210W/T215Y/M184V mutant gene by phenosense assay relative to wild type. The test is classed as functional.
Conditions: not given
The essentials: as §2
Take `C[C@H](Cn1cnc2c(N)ncnc21)OCP(=O)(O)O` [TENOFOVIR ANHYDROUS]: the “fold change (FC)” value is recorded as 0.97.

A further test deals with Human immunodeficiency virus 1. As to the kind of experiment: Antiviral activity against HIV1 isolate 206 harboring reverse transcriptase D67N/K70R mutant gene by phenosense assay. Format: functional, organism-based. Particulars: Human immunodeficiency virus 1, isolate 206. The method in brief: as §2
In turn, `C[C@H](Cn1cnc2c(N)ncnc21)OCP(=O)(O)O` [TENOFOVIR ANHYDROUS] showed a half-maximal effective concentration (EC50) of 2 µM.

A further test concerns Human immunodeficiency virus 1. The test is described as follows: Antiviral activity against HIV1 isolate 203 harboring reverse transcriptase M41L/L210W/T215Y/M184V mutant gene by phenosense assay. The conditions noted are these: Human immunodeficiency virus 1, isolate 203. Format: functional, organism-based. The essentials: as §2
In the case of `C[C@H](Cn1cnc2c(N)ncnc21)OCP(=O)(O)O` [TENOFOVIR ANHYDROUS], the half-maximal effective concentration (EC50) came out at 0.75 µM.

The subject of the next test is Human immunodeficiency virus 1. The test is described as follows: Antiviral activity against HIV1 isolate 166 harboring reverse transcriptase L74V mutant gene obtained as site-directed mutant of NL4-3 by phenosense assay. The test is classed as functional, organism-based. The conditions noted are these: Human immunodeficiency virus 1, isolate 166. The essentials:
as §1
Molecule `C[C@H](Cn1cnc2c(N)ncnc21)OCP(=O)(O)O` [TENOFOVIR ANHYDROUS] registered an EC50 of 0.54 µM.

A further test has as its system Human immunodeficiency virus 1. As to the kind of experiment: Antiviral activity against HIV1 isolate 194 harboring reverse transcriptase M41L/T215Y/M184V mutant gene by phenosense assay. Format: functional, organism-based. The conditions noted are these: Human immunodeficiency virus 1, isolate 194. The method in brief:
as §1
In turn, `C[C@H](Cn1cnc2c(N)ncnc21)OCP(=O)(O)O` [TENOFOVIR ANHYDROUS] registered an EC50 of 1 µM.

In the next test the test system is Human immunodeficiency virus 1. The test is described as follows: Antiviral activity against HIV1 isolate 220 harboring reverse transcriptase K70E/M184V mutant gene by phenosense assay. The test is classed as functional, organism-based. The conditions noted are these: Human immunodeficiency virus 1, isolate 220. The essentials: as §2
Molecule `C[C@H](Cn1cnc2c(N)ncnc21)OCP(=O)(O)O` [TENOFOVIR ANHYDROUS] displayed a half-maximal effective concentration (EC50) of 0.47 µM.

The test system of a further test is Human immunodeficiency virus 1. As to the kind of experiment: Antiviral activity against HIV1 isolate 058 harboring reverse transcriptase M41L/D67N/K70R/L210W/T215F/K219Q mutant gene by phenosense assay relative to wild type. Format: functional.
Conditions: not given
The essentials: as §1
Turning to `C[C@H](Cn1cnc2c(N)ncnc21)OCP(=O)(O)O` [TENOFOVIR ANHYDROUS], the “fold change (FC)” value is listed as 3.5.

The next test deals with Human immunodeficiency virus 1. As to the kind of experiment: Antiviral activity against HIV1 isolate 069 harboring reverse transcriptase D67E/T69SSG/V75M/M184V/L210W/T215Y mutant gene by phenosense assay. The test is classed as functional, organism-based. The conditions noted are these: Human immunodeficiency virus 1, isolate 069. The method in brief:
as §1
For the molecule `C[C@H](Cn1cnc2c(N)ncnc21)OCP(=O)(O)O` [TENOFOVIR ANHYDROUS], the concentration giving a half-maximal response (EC50) amounted to 3.6 µM.

For a further test, the system named is Human immunodeficiency virus 1. The test is described as follows: Antiviral activity against HIV1 isolate 220 harboring reverse transcriptase K70E/M184V mutant gene by phenosense assay relative to wild type. The test is classed as functional.
Conditions: not given
The method in brief:
as §2
For the molecule `C[C@H](Cn1cnc2c(N)ncnc21)OCP(=O)(O)O` [TENOFOVIR ANHYDROUS], the “fold change (FC)” value was found to be 0.61.

For the next test, the system named is Human immunodeficiency virus 1. The test is described as follows: Antiviral activity against HIV1 isolate 153 harboring reverse transcriptase L74V mutant gene by phenosense assay relative to wild type. The test is classed as functional.
Conditions: not given
The essentials: as §1
`C[C@H](Cn1cnc2c(N)ncnc21)OCP(=O)(O)O` [TENOFOVIR ANHYDROUS]: the “fold change (FC)” value was 0.62.

A further test has as its system Human immunodeficiency virus 1. As to the kind of experiment: Antiviral activity against HIV1 isolate 066 harboring reverse transcriptase 184V mutant gene by phenosense assay. The test is classed as functional, organism-based. Particulars: Human immunodeficiency virus 1, isolate 066. The essentials: as §1
`C[C@H](Cn1cnc2c(N)ncnc21)OCP(=O)(O)O` [TENOFOVIR ANHYDROUS] registered an EC50 of 0.53 µM.

The next test relates to Human immunodeficiency virus 1. As to the kind of experiment: Antiviral activity against HIV1 isolate 185 harboring reverse transcriptase T215Y mutant gene by phenosense assay. The conditions noted are these: Human immunodeficiency virus 1, isolate 185. Format: functional, organism-based. The essentials: as §1
Molecule `C[C@H](Cn1cnc2c(N)ncnc21)OCP(=O)(O)O` [TENOFOVIR ANHYDROUS] returned a concentration giving a half-maximal response (EC50) of 1.8 µM.

For a further test, the system named is Human immunodeficiency virus 1. As to the kind of experiment: Antiviral activity against HIV1 isolate 217 harboring reverse transcriptase D67N/K70E/M184V mutant gene by phenosense assay. The conditions noted are these: Human immunodeficiency virus 1, isolate 217. The test is classed as functional, organism-based. The essentials: as §2
`C[C@H](Cn1cnc2c(N)ncnc21)OCP(=O)(O)O` [TENOFOVIR ANHYDROUS] displayed a concentration for a half-maximal effect (EC50) of 0.5 µM.

The subject of another test is Human immunodeficiency virus 1. As to the kind of experiment: Antiviral activity against HIV1 isolate 160 harboring reverse transcriptase S68G/V75(I/T)/F77L/Y115F/F116Y /Q151M mutant gene by phenosense assay relative to wild type. The test is classed as functional.
Conditions: not given
The method in brief:
as §1
In the case of `C[C@H](Cn1cnc2c(N)ncnc21)OCP(=O)(O)O` [TENOFOVIR ANHYDROUS], the “fold change (FC)” value was determined as 2.3.

The subject of the next test is Human immunodeficiency virus 1. The test is described as follows: Antiviral activity against HIV1 isolate 201 harboring reverse transcriptase M41L/L210W/T215Y mutant gene by phenosense assay. The test is classed as functional, organism-based. The conditions noted are these: Human immunodeficiency virus 1, isolate 201. The method in brief:
as §1
`C[C@H](Cn1cnc2c(N)ncnc21)OCP(=O)(O)O` [TENOFOVIR ANHYDROUS] returned an EC50 of 2.3 µM.

In general, EC50 refers to the midpoint of the concentration-response curve. A higher EC50 goes with a less potent agent.
